Assay results of several laboratories.
Compare with care: the assays were run in different laboratories. Converted amounts (≈) assume the structure as drawn.
Organism: Streptococcus pneumoniae
Effect on: microbial growth

SMILES	method	strain	endpoint	result
CCCCCCCCCCCCCCCC(=O)NS(=O)(=O)Oc1ccc(CCNC(=O)OC(C)(C)C)cc1	broth dilution	R6	MIC	50 µg/mL (≈ 90.1 µM)
CN[C@@H]1[C@H](O)[C@H](NC)[C@H]2O[C@@]3(O)C(=O)C[C@@H](C)O[C@H]3O[C@@H]2[C@H]1O	broth dilution	DAW27	MIC	25 µg/mL (≈ 75.2 µM)
C[C@H]1COCCN1c1nc(NCc2cccnc2C(F)(F)F)c2cccnc2n1	broth dilution	–	MIC	32 to 64 µg/mL (≈ 79.1 to 158 µM)
CN[C@H](CC(C)C)C(=O)N[C@H]1C(=O)N[C@@H](CC(N)=O)C(=O)N[C@H]2C(=O)N[C@H]3C(=O)N[C@H](C(=O)N[C@H](C(=O)O)c4cc(O)cc(O)c4-c4cc3ccc4O)[C@H](O)c3ccc(c(Cl)c3)Oc3cc2cc(c3O[C@@H]2O[C@H](CO)[C@@H](O)[C@H](O)[C@H]2O[C@H]2C[C@](C)(N)[C@H](O)[C@H](C)O2)Oc2ccc(cc2Cl)[C@H]1O	–	–	MIC	0.12 µg/mL (≈ 0.0828 µM)
CCCCCCCCCCCCCCCCCc1cc(O)cc(O)c1	–	–	IC50	> 200 µM
CNC(=O)Oc1c2c(c(O)c3cc(CN4CCC4)ccc13)C(=O)C1=C(O)[C@]3(O)C(=O)C(C(N)=O)=C(O)[C@@H](N(C)C)[C@@H]3C[C@@H]1C2	broth dilution	ATCC49619	MIC	0.5 µg/mL (≈ 0.824 µM)
CC(C)CCCCCCCCCCCCCCCc1cc(O)cc(O)c1	–	–	IC50	70 µM
COc1ccc2cc1Oc1cc(ccc1OC)CCC(N[C@@H]1CCCc3ccccc31)CCCC2 (some centres unmarked)	broth dilution	–	MIC	> 100 µg/mL
